Experimental data from ChEMBL document CHEMBL1158452, “Na+ currents in cardioprotection: better to be late” (J Med Chem, 2009).
Calls of active or inactive are those of the source. The rule behind the calls is not given here.

Tests used:
Heart [1] = assay: Cardioprotective activity in Langendorff-perfused guinea pig heart assessed as inhibition of global ischemia-induced diastolic contracture at 1 uM; assay type: functional; conditions: Cavia porcellus
Method in brief: (§1)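 Female Hartley guinea pig hearts, Langendorff-perfused at constant 800 mm H2O with modified Krebs (pH 7.4, 95% O2/5% CO2), 37 °C, LV latex balloon. After 45-60 min equilibration, compound or vehicle perfused 15 min, then 50 min global normothermic ischemia and 60 min reperfusion; one concentration per heart. LVDP, end-diastolic pressure, heart rate, dP/dt, coronary flow recorded.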

[2] = biological target: T1, Sodium channel protein type 5 subunit alpha (Homo sapiens, UniProt Q14524); assay: Inhibition of human Nav1.5 channel expressed in HEK293 cells assessed as blockade of veratridine-induced late inward sodium current elicited at -30 mV from holding potential -110 mV at 10 uM by patch clamp method; assay type: cell-based
T1 sequence (Q14524 whole entry): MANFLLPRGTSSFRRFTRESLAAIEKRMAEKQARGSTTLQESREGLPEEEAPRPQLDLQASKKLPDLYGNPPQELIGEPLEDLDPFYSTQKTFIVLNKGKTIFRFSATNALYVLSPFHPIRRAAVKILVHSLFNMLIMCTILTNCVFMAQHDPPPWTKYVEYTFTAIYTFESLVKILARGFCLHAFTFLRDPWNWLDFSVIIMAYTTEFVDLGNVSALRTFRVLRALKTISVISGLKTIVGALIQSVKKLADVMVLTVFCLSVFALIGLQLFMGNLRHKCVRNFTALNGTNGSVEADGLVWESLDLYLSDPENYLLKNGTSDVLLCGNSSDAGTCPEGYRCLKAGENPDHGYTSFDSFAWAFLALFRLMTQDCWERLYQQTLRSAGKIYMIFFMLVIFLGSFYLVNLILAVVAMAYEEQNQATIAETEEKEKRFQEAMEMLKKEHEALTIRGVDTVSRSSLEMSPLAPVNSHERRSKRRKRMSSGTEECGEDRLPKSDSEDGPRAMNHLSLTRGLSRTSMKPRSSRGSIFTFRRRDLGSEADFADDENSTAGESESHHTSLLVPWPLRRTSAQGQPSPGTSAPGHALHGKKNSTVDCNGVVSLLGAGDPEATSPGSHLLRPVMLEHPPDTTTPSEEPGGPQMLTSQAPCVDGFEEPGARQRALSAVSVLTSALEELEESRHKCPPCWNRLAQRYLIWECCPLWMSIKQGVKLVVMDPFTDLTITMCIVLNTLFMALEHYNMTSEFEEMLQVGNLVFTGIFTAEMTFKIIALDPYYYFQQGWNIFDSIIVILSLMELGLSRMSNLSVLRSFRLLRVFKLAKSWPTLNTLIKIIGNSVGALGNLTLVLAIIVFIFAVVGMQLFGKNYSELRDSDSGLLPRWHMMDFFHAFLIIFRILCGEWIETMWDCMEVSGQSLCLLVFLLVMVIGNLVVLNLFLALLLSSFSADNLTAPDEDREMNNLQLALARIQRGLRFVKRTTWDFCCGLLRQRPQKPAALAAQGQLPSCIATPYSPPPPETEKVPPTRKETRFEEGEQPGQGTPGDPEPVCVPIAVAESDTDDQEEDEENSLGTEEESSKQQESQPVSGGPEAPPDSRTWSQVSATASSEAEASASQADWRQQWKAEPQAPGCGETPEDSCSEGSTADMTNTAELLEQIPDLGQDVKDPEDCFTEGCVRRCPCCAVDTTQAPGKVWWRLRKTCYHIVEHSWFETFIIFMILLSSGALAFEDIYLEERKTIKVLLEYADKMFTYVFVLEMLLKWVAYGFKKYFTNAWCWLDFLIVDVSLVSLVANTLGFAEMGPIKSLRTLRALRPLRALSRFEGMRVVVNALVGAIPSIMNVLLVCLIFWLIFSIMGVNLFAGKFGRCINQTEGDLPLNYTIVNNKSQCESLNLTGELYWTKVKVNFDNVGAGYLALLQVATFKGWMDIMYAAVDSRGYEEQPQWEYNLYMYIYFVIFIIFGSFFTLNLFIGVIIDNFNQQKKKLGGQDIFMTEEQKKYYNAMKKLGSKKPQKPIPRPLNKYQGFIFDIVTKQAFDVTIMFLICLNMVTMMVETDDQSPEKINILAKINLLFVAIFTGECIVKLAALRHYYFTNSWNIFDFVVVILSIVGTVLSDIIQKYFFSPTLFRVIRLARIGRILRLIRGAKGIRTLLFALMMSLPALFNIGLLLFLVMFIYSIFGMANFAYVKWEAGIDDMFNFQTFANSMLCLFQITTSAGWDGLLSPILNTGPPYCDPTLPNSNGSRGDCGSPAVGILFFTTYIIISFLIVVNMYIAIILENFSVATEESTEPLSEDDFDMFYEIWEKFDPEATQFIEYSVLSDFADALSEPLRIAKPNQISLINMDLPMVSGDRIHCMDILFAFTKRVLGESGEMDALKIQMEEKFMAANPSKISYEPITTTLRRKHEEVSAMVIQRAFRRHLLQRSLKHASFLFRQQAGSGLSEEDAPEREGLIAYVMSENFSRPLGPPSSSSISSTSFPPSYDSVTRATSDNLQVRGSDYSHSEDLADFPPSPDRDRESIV
Method in brief: (§2)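 HEK293 cells expressing hNaV1.5, room temperature (19-22 °C). Pipette (mmol): NaCl 10, CsCl 110, CaCl2 1, HEPES 10, EGTA 10, Mg-ATP 5, glucose 10, pH 7.3; bath: NaCl 30, CsCl 100, MgCl2 2, CaCl2 2, HEPES 10, glucose 5, pH 7.4. Veratridine 40 μM; 350 ms pulses to -30 mV at 0.2 Hz; late INa = mean current over last 10 ms; DMSO final 0.1%.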

[3] = biological target: T1, Sodium channel protein type 5 subunit alpha; assay: Inhibition of human Nav1.5 channel expressed in HEK293 cells assessed as blockade of veratridine-induced late inward sodium current elicited at -30 mV from holding potential -90 mV at 10 uM by patch clamp method; assay type: cell-based; method in brief: as §2
Sus scrofa [4] = species on record: Sus scrofa; assay: Cardioprotective activity against myocardial ischemia-reperfusion in Landrace pig heart assessed as prevention of post reperfusion injury after 48 hrs; assay type: functional, tissue-based
Method in brief: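 Anaesthetised male Landrace pigs (18-25 kg); LCX occluded 60 min, reperfused 48 h. Compound i.v. bolus 10 min pre-ischemia plus infusion through occlusion and first 30 min reperfusion. Evans blue delineates area at risk, TTC (0.1%) stains viable tissue; 10 mm LV slices imaged; necrosis expressed as % of area at risk. Means ± SEM; ANOVA with Dunnett's test.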

Plasma = assay: Cardioprotective activity in […] Landrace pig assessed decrease in troponin 1 plasma level administered iv 60 mins before ischemia measured after 6 hrs of reperfusion; assay type: functional, organism-based; conditions: Sus scrofa
[5] = Cardioprotective activity in […] Landrace pig heart assessed decrease in myocardial infarct volume […] followed by 30 mins of reperfusion; assay type: functional, Sus scrofa; set-up: scale not given: the % may be the effect or the level left
Cardiac atrium = conditions: Rattus norvegicus, Wistar, 1 uM
[6] = Cardioprotective activity in […] Landrace pig heart assessed decrease in myocardial infarct size […]; assay type: functional, Sus scrofa; set-up: scale not given: the % may be the effect or the level left
Sus scrofa [7] = assay: Cardioprotective activity in […] Landrace pig heart assessed as change in blood flow administered iv 60 mins before ischemia followed by 48 hrs of reperfusion; assay type: functional, organism-based
Heart [8] = assay: Cardiovascular activity in Langendorff-perfused guinea pig heart assessed as change in coronary vascular resistance at 1 uM; assay type: functional, Cavia porcellus; method in brief: as §1
Sus scrofa [9] = assay: Cardioprotective activity in […] Landrace pig heart assessed as change collateral circulation administered iv 60 mins before ischemia followed by 48 hrs of reperfusion; assay type: functional, organism-based
Sus scrofa [10] = species on record: Sus scrofa; assay: Cardioprotective activity in […] Landrace pig assessed enhancement of Na+ current; assay type: functional, organism-based
Heart [11] = assay: Cardiovascular activity in Langendorff-perfused guinea pig heart assessed as change in heart rate at 1 uM; assay type: functional, Cavia porcellus; method in brief: as §1
Heart [12] = assay: Cardiovascular activity in Langendorff-perfused guinea pig heart assessed as change in left ventricular developed pressure at 1 uM; assay type: functional, Cavia porcellus; method in brief: as §1

SMILES | inhibition at 1 µM (Heart [1]) | inhibition at 10 µM [2] | inhibition at 10 µM [3] | also measured
C[C@@H](CN[C@@H]1COc2ccccc2SC1)CSc1cccc(F)c1O | 54% | 38% | 40% | 
C[C@@H](CN[C@@H]1COc2ccccc2SC1)CSc1cccc2c1OCO2 | 22% | 32% | 54% | 
COc1ccccc1SC[C@@H](C)CN[C@@H]1COc2ccccc2SC1 | 65% |  |  | 
C[C@@H](CN[C@@H]1COc2ccccc2SC1)CSc1cccc2cc[nH]c12 |  | 8% | 8% | 
COc1c(C)cccc1SC[C@@H](C)CN[C@@H]1COc2ccccc2SC1 |  | 28% | 32% | 
CC(C)c1ccc(C(=O)N=C(N)N)cc1S(C)(=O)=O [CARIPORIDE] | 6% |  |  | Activity (Sus scrofa [4]): Active; Activity (Plasma): Active; Activity [5]: 6.8%
C[C@@H](CN[C@@H]1COc2ccccc2SC1)CSc1cccc(C(N)=O)c1O | 43% | 59% | 65% | 
CCc1cccc(SC[C@@H](C)CN[C@@H]2COc3ccccc3SC2)c1O | 13% | 56% | 56% | 
Cc1cccc(SC[C@@H](C)CN[C@@H]2COc3ccccc3SC2)c1N | 35% | 26% | 26% | 
C[C@@H](CN[C@@H]1COc2ccccc2SC1)CSc1cccc2ncoc12 | 84% | 16% | 26% | 
C[C@@H](CN[C@@H]1COc2ccccc2SC1)CSc1cccc(F)c1N | 33% | 11% | 19% | 
C[C@@H](CN[C@@H]1COc2ccccc2SC1)CSc1cccc(N)c1O |  | 11% | 19% | 
C[C@@H](CN[C@@H]1COc2ccccc2SC1)CSc1cccc2c1OCC2 | 72% | 47% | 56% | 
NC1=N[C@H](O)[C@H]2[C@H]3O[C@]4(O)O[C@@H]([C@@H](O)[C@@]2(N1)[C@@H]4O)[C@]3(O)CO |  |  |  | inhibition (Cardiac atrium): 64%
COc1cccc(SC[C@@H](C)CN[C@@H]2COc3ccccc3SC2)c1O | 46% | 35% | 46% | 
COc1cccc(SC[C@@H](C)CN[C@@H]2COc3ccccc3SC2)c1N | 21% | 13% | 18% | 
Cc1cccc(SC[C@@H](C)CN[C@@H]2COc3ccccc3SC2)c1O | 70% | 73% | 87% | Activity (Sus scrofa [4]): Active; Activity (Plasma): Active; Activity [6]: 3.5%; Activity (Sus scrofa [7]): inactive; Activity (Heart [8]): -1.6 dyn.s.cm'-5.10'4; Activity (Sus scrofa [9]): inactive; Activity (Sus scrofa [10]): inactive; Activity (Heart [11]): 0.1 bpm; Activity (Heart [12]): -5.9 mmHg
CCOc1ccccc1SC[C@@H](C)CN[C@@H]1COc2ccccc2SC1 |  | 41% | 54% | 
Cc1cccc(SC[C@@H](C)CN[C@@H]2COc3ccccc3SC2)c1CO | 31% | 45% | 58% | 
Cc1ccccc1SC[C@@H](C)CN[C@@H]1COc2ccccc2SC1 |  | 11% | 14% | 
CC(C)c1cccc(SC[C@@H](C)CN[C@@H]2COc3ccccc3SC2)c1O |  | 38% | 46% | 
C[C@@H](CN[C@@H]1COc2ccccc2SC1)CSc1cccc2cn[nH]c12 | 73% | 34% | 44% | 
C[C@@H](CN[C@@H]1COc2ccccc2SC1)CSc1cccc2ccoc12 | 68% | 73% | 82% | 
